Test results as given in ChEMBL document CHEMBL5053517, “Design, synthesis, and antiviral activity of phenylalanine derivatives as HIV-1 capsid inhibitors” (Bioorg Med Chem, 2021).

How the values were obtained:
[1] = tested on: MT4; experiment: (§1) Cytotoxicity against human MT4 cells assessed as reduction in cell viability incubated for 3 days by XTT assay; assay type: cell-based; details: mt4, 72 h, time 3 day
In short: (§2)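 Uninfected MT-4 cells were cultured with various compound concentrations at 37°C, 5% CO₂ for three days, in parallel with the antiviral assay. XTT was added, and absorbance at 450 nm was read four hours later. CC₅₀ is the concentration giving 50% loss of cell viability.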

[2] = Selectivity index, ratio of CC50 for cytotoxicity against human MT4 cells to EC50 for antiviral activity against HIV1 infected in human MT4 cells; assay type: toxicity, cell-based; details: read-out: Ratio CC50/EC50
In short: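 SI is CC₅₀/EC₅₀. For EC₅₀, MT-4 cells (1 × 10⁵ cells/mL) were infected with 200 TCID50 HIV-1 NL4-3 Nanoluc-sec with graded compound concentrations, held 3 days at 37°C, 5% CO₂, and read by luminescence; EC₅₀ is 50% luciferase reduction versus virus control. For CC₅₀, uninfected MT-4 cells were run in parallel for 3 days with an XTT read-out at 450 nm.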

[3] = tested on: Human immunodeficiency virus 1; experiment: Antiviral activity against HIV1 NL4-3 expressing NanoLuc-sec infected in human MT4 cells assessed as reduction in viral replication measured after 3 days by bright Glo-luciferase reporter gene assay; assay type: functional, organism-based; details: Human immunodeficiency virus 1, NL4-3, MT4, 72 h
In short: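 MT-4 cells (1 × 10⁵ cells/mL) infected with 200 TCID50 HIV-1 NL4–3 Nanoluc-sec across a range of compound concentrations. Incubation ran 3 days at 37°C, 5% CO₂, over multiple replication rounds. Luminescence was read after Bright Glo addition. EC₅₀ is the concentration giving 50% lower luciferase RLU than virus-control wells.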

[4] = Binding affinity to HIV1 capsid protein monomer assessed as dissociation constant by SPR analysis; parameters: species or system Human immunodeficiency virus 1
In short: (§3)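 SPR at 25 °C on amine-coupled GLH chips, with protein at 500 μg/ml in 10 mM sodium acetate pH 5.5. Running buffer was 20 mM sodium phosphate, 150 mM NaCl, 0.005% Tween 20, pH 7.4, plus 3% DMSO for compound dilutions. One-shot kinetics used 100 μL/min, 1 min association and 5 min dissociation. Responses were reference-subtracted, run three times, and KD taken from a one-site binding model.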

[5] = Binding affinity to HIV1 capsid protein hexamer assessed as dissociation constant by SPR analysis; parameters: species or system Human immunodeficiency virus 1; in short: as §3
[6] = as §1; assay type: cell-based; details: MT4 cells, time 3 day; in short: as §2

Compound | CC50 [1] | selectivity ratio [2] | EC50 [3] | Kd [4] | Kd [5] | CC50 at 72 h [6]
COc1ccc(N(C)C(=O)[C@H](Cc2ccccc2)NC(=O)c2cccc(S(=O)(=O)N3CCSCC3)c2)cc1 | > 9.33 µM | > 1.84 | 5.06 µM | – | – | –
COc1ccc(N(C)C(=O)[C@H](Cc2ccccc2)NC(=O)c2cccc(NS(=O)(=O)c3ccc(OC(F)(F)F)cc3)c2)cc1 | > 7.97 µM | – | > 7.97 µM | – | – | –
COc1ccc(N(C)C(=O)[C@H](Cc2ccccc2)NS(=O)(=O)CC(=O)Nc2ccc(C#N)cc2)cc1 | > 9.87 µM | > 1.22 | 8.09 µM | – | – | –
COc1ccc(N(C)C(=O)[C@H](Cc2ccccc2)NC(=O)c2cccc(S(=O)(=O)Nc3ccc(C(F)(F)F)cc3)c2)cc1 | > 8.17 µM | – | > 8.17 µM | – | – | –
COc1ccc(N(C)C(=O)[C@H](Cc2ccccc2)NC(=O)c2cccc(S(=O)(=O)N3CCc4cc([N+](=O)[O-])ccc43)c2)cc1 | > 8.13 µM | – | > 8.13 µM | – | – | –
COc1ccc(N(C)C(=O)CS(=O)(=O)N[C@@H](Cc2ccccc2)C(=O)N(C)c2ccc(OC)cc2)cc1 | > 9.51 µM | > 1.85 | 5.14 µM | 15.8 µM | 4.82 µM | –
COc1ccc(N(C)C(=O)[C@H](Cc2ccccc2)NC(=O)c2cccc(S(=O)(=O)Nc3cc(F)cc(F)c3)c2)cc1 | > 8.63 µM | – | > 8.63 µM | – | – | –
COc1ccc(N(C)C(=O)[C@H](Cc2ccccc2)NC(=O)c2cccc(NS(=O)(=O)c3cc(F)cc(F)c3)c2)cc1 | > 8.63 µM | – | > 8.63 µM | – | – | –
COc1ccc(N(C)C(=O)c2cccc(S(=O)(=O)N[C@@H](Cc3ccccc3)C(=O)N(C)c3ccc(OC)cc3)c2)cc1 | > 8.51 µM | – | > 8.51 µM | – | – | –
COc1ccc(N(C)C(=O)[C@H](Cc2ccccc2)NC(=O)c2cccc(S(=O)(=O)N(C)c3ccc(OC)cc3)c2)cc1 | > 8.51 µM | > 1.61 | 5.27 µM | – | – | –
COc1ccc(N(C)C(=O)[C@H](Cc2ccccc2)NS(=O)(=O)c2cccc(C(=O)Nc3ccc4ncsc4c3)c2)cc1 | > 8.32 µM | – | > 8.32 µM | – | – | –
COc1ccc(N(C)C(=O)[C@H](Cc2ccccc2)NS(=O)(=O)CC(=O)N2CCc3cc(OC)ccc32)cc1 | > 9.3 µM | – | > 9.3 µM | – | – | –
COc1ccc(N(C)C(=O)[C@H](Cc2ccccc2)NS(=O)(=O)CC(=O)N2CCc3cc([N+](=O)[O-])ccc32)cc1 | – | – | > 9.09 µM | – | – | > 9.05 µM
COc1ccc(N(C)C(=O)[C@H](Cc2ccccc2)NC(=O)c2cccc(S(=O)(=O)N3CCc4cc(OC)ccc43)c2)cc1 | > 8.34 µM | – | > 8.34 µM | – | – | –
COc1ccc(N(C)C(=O)[C@H](Cc2ccccc2)NS(=O)(=O)CC(=O)Nc2ccc3ncsc3c2)cc1 | > 9.28 µM | – | > 9.28 µM | – | – | –
COc1ccc(N(C)C(=O)[C@H](Cc2ccccc2)NC(=O)C(=O)N2CCc3cc(OC)ccc32)cc1 | > 10.3 µM | – | > 10.3 µM | – | – | –

Compound | CC50 [1] | selectivity ratio [2] | EC50 [3] | Kd [4] | Kd [5] | CC50 at 72 h [6]
COc1ccc(N(C)C(=O)[C@H](Cc2ccccc2)NS(=O)(=O)c2cccc(C(=O)NC3CC3)c2)cc1 | > 9.85 µM | – | > 9.85 µM | – | – | –
COc1ccc(N(C)C(=O)[C@H](Cc2ccccc2)NS(=O)(=O)CC(=O)Nc2cc(F)cc(F)c2)cc1 | > 9.66 µM | – | > 9.66 µM | – | – | –
COc1ccc(N(C)C(=O)[C@H](Cc2ccccc2)NC(=O)c2cccc(NS(=O)(=O)c3ccc(F)cc3)c2)cc1 | > 8.91 µM | – | > 8.91 µM | – | – | –
COc1ccc(N(C)C(=O)[C@H](Cc2ccccc2)NC(=O)c2cccc(S(=O)(=O)N3CCc4cc(N)ccc43)c2)cc1 | > 8.55 µM | > 3.33 | 2.57 µM | 11.6 µM | 4.21 µM | –
COc1ccc(N(C)C(=O)[C@H](Cc2ccccc2)NC(=O)C(=O)Nc2ccc([N+](=O)[O-])cc2)cc1 | – | – | > 10.5 µM | – | – | –
COc1ccc(N(C)C(=O)[C@H](Cc2ccccc2)NC(=O)C(=O)Nc2cc(F)cc(F)c2)cc1 | > 8.81 µM | – | > 8.81 µM | – | – | –
COc1ccc(N(C)C(=O)[C@H](Cc2ccccc2)NS(=O)(=O)c2cccc(C(=O)N3CCc4ccncc43)c2)cc1 | – | – | > 8.76 µM | – | – | > 8.76 µM
COc1ccc(N(C)C(=O)C(=O)N[C@@H](Cc2ccccc2)C(=O)N(C)c2ccc(OC)cc2)cc1 | > 10.5 µM | – | > 10.5 µM | – | – | –
COc1ccc(N(C)C(=O)[C@H](Cc2ccccc2)NC(=O)c2cccc(S(=O)(=O)N(C)C)c2)cc1 | > 10.1 µM | > 1.12 | 8.68 µM | – | – | –
COc1ccc(N(C)C(=O)[C@H](Cc2ccccc2)NC(=O)C(=O)N2CCc3cc([N+](=O)[O-])ccc32)cc1 | > 9.95 µM | – | > 9.95 µM | – | – | –
COc1ccc(N(C)C(=O)[C@H](Cc2ccccc2)NC(=O)c2cccc(S(=O)(=O)N3CCCCC3)c2)cc1 | – | > 1.86 | 4.85 µM | – | – | > 9.03 µM
COc1ccc(N(C)C(=O)[C@H](Cc2ccccc2)NC(=O)c2cccc(S(=O)(=O)N3CCc4ccccc43)c2)cc1 | > 8.78 µM | – | > 8.78 µM | – | – | –
COc1ccc(N(C)C(=O)[C@H](Cc2ccccc2)NC(=O)C(=O)Nc2ccc3ncsc3c2)cc1 | > 10.2 µM | – | > 10.2 µM | – | – | –
COc1ccc(N(C)C(=O)[C@H](Cc2ccccc2)NC(=O)C(=O)Nc2ccc(C#N)cc2)cc1 | > 11 µM | – | > 11 µM | – | – | –
COc1ccc(N(C)C(=O)[C@H](Cc2ccccc2)NS(=O)(=O)CC(=O)n2ncc3ccccc32)cc1 | > 9.87 µM | – | > 9.87 µM | – | – | –
COc1ccc(N(C)C(=O)[C@H](Cc2ccccc2)NS(=O)(=O)c2cccc(C(=O)N3CCOCC3)c2)cc1 | > 9.3 µM | – | > 9.3 µM | – | – | –
